From ChEMBL document CHEMBL4229344 (Eur J Med Chem, 2018)
The source made the active and inactive calls. The rule behind the calls is not given here.

Key:
[1] = biological target: Serine/threonine-protein kinase Chk2 (Homo sapiens) (UniProt O96017); test: Binding affinity to wild-type human partial length CHEK2 (S253 to E574 residues) expressed in bacterial expression system assessed as residual binding level at 1 uM by Kinomescan method relative to control
[2] = biological target: Serine/threonine-protein kinase TAO3 (Homo sapiens) (UniProt Q9H2K8); test: Binding affinity to wild-type human partial length TAOK3 (M1 to T316 residues) expressed in mammalian expression system assessed as residual binding level at 1 uM by Kinomescan method relative to control
[3] = biological target: Serine/threonine-protein kinase Sgk1 (Homo sapiens) (UniProt O00141); test: Binding affinity to wild-type human partial length SGK (I60 to L431 residues) expressed in mammalian expression system assessed as residual binding level at 1 uM by Kinomescan method relative to control
NCI-H1703 = test: Induction of apoptosis in human NCI-H1703 cells assessed as cleaved caspase3 expression level after 72 hrs in presence of PDGF-AA by Western blot analysis; assay type: functional, cell-based
How it was run: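 Cells exposed to compound or DMSO for the stated periods, then lysed and immunoblotted for PARP and caspase-3 cleavage, with β-actin as loading control. NCI-H1703 stimulation used PDGF AA at 100 ng/mL.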

[4] = biological target: Glycogen synthase kinase-3 alpha (Homo sapiens) (UniProt P49840); test: Binding affinity to wild-type human full length GSK3A (M1 to S483 residues) expressed in bacterial expression system assessed as residual binding level at 1 uM by Kinomescan method relative to control
How it was run: (§1)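 Single-concentration (1 μM) competition-binding screen run by KINOMEscan against a panel of 468 purified kinases and mutants. The read-out is the relative binding activity of the test compound to each kinase.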

[5] = biological target: Serine/threonine-protein kinase Nek7 (Homo sapiens) (UniProt Q8TDX7); test: Binding affinity to wild-type human full length NEK7 (M1 to S302 residues) expressed in bacterial expression system assessed as residual binding level at 1 uM by Kinomescan method relative to control
How it was run: (§2)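 Single-concentration KINOMEscan (DiscoverX) binding screen at 1 μM against a panel of 468 purified kinases and mutants. The read-out is binding relative to control.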

[6] = biological target: Calcium/calmodulin-dependent protein kinase type 1G (Homo sapiens) (UniProt Q96NX5); test: Binding affinity to wild-type human partial length CAMK1G (M1 to A342 residues) expressed in bacterial expression system assessed as residual binding level at 1 uM by Kinomescan method relative to control
[7] = biological target: Ephrin type-A receptor 5 (Homo sapiens) (UniProt P54756); test: Binding affinity to wild-type human partial length EPHA5 (T627 to V930 residues) expressed in bacterial expression system assessed as residual binding level at 1 uM by Kinomescan method relative to control
[8] = biological target: Dual specificity tyrosine-phosphorylation-regulated kinase 2 (Homo sapiens) (UniProt Q92630); test: Binding affinity to wild-type human full length DYRK2 (M1 to S528 residues) expressed in mammalian expression system assessed as residual binding level at 1 uM by Kinomescan method relative to control; how it was run: as §1
[9] = biological target: Serine/threonine-protein kinase Nek11 (Homo sapiens) (UniProt Q8NG66); test: Binding affinity to wild-type human partial length NEK11 (M1 to E313 residues) expressed in mammalian expression system assessed as residual binding level at 1 uM by Kinomescan method relative to control
[10] = test system: Tyrosine-protein kinase ABL1 (Homo sapiens), P00519 [F317L]; test: Binding affinity to human non-phosphorylated ABL1 F317L mutant (S229 to K512 residues) expressed in mammalian expression system assessed as residual binding level at 1 uM by Kinomescan method relative to control
How it was run: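 Kinome-wide single-concentration binding screen (KINOMEscan) at 1 μM against a panel of 468 purified kinases and mutants. Read-out is relative binding of each kinase compared with control. Selectivity across the panel was summarised as an S(10) score.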

[11] = biological target: Cyclin-dependent kinase 7 (Homo sapiens) (UniProt P50613); test: Binding affinity to wild-type human full length CDK7 (M1 to L344 residues) expressed in mammalian expression system assessed as residual binding level at 1 uM by Kinomescan method relative to control
How it was run: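 KINOMEscan competition binding against 468 purified kinases/mutants, test compound at 1 µM; residual binding relative to control.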

[12] = biological target: Ribosomal protein S6 kinase alpha-5 (Homo sapiens) (UniProt O75582); test: Binding affinity to wild-type human partial length C-terminal RPS6KA5 kinase domain 2 (V390 to T718 residues) expressed in bacterial expression system assessed as residual binding level at 1 uM by Kinomescan method relative to control
[13] = test system: Tyrosine-protein kinase ABL1 (Homo sapiens), P00519 [Y253F]; test: Binding affinity to human phosphorylated ABL1 Y253F mutant (S229 to K512 residues) expressed in mammalian expression system assessed as residual binding level at 1 uM by Kinomescan method relative to control; how it was run: as §1
[14] = biological target: Ribosomal protein S6 kinase alpha-3 (Homo sapiens) (UniProt P51812); test: Binding affinity to wild-type human partial length N-terminal RSK2 kinase domain 1 (M1 to D394 residues) expressed in mammalian expression system assessed as residual binding level at 1 uM by Kinomescan method relative to control
[15] = biological target: Serine/threonine-protein kinase ULK3 (Homo sapiens) (UniProt Q6PHR2); test: Binding affinity to wild-type human partial length ULK3 (M1 to Q290 residues) expressed in mammalian expression system assessed as residual binding level at 1 uM by Kinomescan method relative to control
[16] = biological target: Serine/threonine-protein kinase PLK2 (Homo sapiens) (UniProt Q9NYY3); test: Binding affinity to wild-type human partial length PLK2 (H58 to F354 residues) expressed in mammalian expression system assessed as residual binding level at 1 uM by Kinomescan method relative to control
How it was run: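 KINOMEscan competition binding against a panel of 468 purified kinases/mutants, compound tested at 1 μM; readout is relative binding activity versus control.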

[17] = biological target: RAC-beta serine/threonine-protein kinase (Homo sapiens) (UniProt P31751); test: Binding affinity to wild-type human partial length AKT2 expressed in bacterial expression system assessed as residual binding level at 1 uM by Kinomescan method relative to control; how it was run: as §2
[18] = biological target: Angiopoietin-1 receptor (Homo sapiens) (UniProt Q02763); test: Binding affinity to wild-type human partial length TIE2 (N804 to T1112 residues) expressed in bacterial expression system assessed as residual binding level at 1 uM by Kinomescan method relative to control
[19] = biological target: Serine/threonine-protein kinase STK11 (Homo sapiens) (UniProt Q15831); test: Binding affinity to wild-type human full length LKB1 (M1 to Q433 residues) expressed in bacterial expression system assessed as residual binding level at 1 uM by Kinomescan method relative to control; how it was run: as §1
[20] = biological target: Serine/threonine-protein kinase ICK (Homo sapiens) (UniProt Q9UPZ9); test: Binding affinity to wild-type human partial length ICK (M1 to P314 residues) expressed in mammalian expression system assessed as residual binding level at 1 uM by Kinomescan method relative to control
Serine/threonine-protein kinase ICK (Homo sapiens), sequence (Q9UPZ9 whole entry, the tested form may be a part): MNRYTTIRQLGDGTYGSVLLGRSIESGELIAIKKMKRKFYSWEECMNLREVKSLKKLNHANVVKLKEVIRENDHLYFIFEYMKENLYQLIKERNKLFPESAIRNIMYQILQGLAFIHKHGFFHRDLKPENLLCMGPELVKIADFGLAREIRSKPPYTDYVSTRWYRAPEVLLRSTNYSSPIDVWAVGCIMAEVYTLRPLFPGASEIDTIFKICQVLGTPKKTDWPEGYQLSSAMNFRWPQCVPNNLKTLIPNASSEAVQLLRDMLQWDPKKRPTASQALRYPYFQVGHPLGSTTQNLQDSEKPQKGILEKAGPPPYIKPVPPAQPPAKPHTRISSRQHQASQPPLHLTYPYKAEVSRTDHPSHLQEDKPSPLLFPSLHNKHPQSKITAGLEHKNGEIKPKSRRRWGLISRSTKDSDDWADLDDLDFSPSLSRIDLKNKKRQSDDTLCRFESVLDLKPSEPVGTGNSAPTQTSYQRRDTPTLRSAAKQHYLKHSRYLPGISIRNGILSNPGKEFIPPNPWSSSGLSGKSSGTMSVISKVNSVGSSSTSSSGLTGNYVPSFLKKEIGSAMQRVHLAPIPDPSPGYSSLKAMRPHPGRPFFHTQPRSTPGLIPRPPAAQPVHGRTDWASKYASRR

Ribosomal protein S6 kinase alpha-5 (Homo sapiens), sequence (O75582 whole entry, looked up, the tested form may be a part): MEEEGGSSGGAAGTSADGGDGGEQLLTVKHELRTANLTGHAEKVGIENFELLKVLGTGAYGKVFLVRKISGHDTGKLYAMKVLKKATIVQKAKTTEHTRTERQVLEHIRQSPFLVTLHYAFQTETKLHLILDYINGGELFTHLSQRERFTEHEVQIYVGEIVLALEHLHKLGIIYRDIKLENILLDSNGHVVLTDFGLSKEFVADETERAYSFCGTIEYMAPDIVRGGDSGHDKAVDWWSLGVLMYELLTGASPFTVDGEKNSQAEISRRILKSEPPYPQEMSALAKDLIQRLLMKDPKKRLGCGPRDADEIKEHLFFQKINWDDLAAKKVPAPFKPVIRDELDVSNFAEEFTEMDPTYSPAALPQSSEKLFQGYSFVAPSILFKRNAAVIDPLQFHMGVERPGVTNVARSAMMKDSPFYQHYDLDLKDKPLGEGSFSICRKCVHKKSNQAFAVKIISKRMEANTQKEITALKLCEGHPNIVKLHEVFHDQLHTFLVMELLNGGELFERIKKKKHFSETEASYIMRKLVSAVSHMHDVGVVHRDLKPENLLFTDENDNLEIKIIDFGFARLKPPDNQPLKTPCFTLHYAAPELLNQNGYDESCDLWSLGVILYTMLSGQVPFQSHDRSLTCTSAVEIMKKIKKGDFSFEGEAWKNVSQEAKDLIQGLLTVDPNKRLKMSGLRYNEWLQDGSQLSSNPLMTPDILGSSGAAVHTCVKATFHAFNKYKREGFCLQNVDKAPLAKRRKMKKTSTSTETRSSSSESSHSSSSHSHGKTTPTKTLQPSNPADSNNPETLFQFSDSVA
Serine/threonine-protein kinase PLK2 (Homo sapiens), sequence (Q9NYY3 whole entry, looked up, the tested form may be a part): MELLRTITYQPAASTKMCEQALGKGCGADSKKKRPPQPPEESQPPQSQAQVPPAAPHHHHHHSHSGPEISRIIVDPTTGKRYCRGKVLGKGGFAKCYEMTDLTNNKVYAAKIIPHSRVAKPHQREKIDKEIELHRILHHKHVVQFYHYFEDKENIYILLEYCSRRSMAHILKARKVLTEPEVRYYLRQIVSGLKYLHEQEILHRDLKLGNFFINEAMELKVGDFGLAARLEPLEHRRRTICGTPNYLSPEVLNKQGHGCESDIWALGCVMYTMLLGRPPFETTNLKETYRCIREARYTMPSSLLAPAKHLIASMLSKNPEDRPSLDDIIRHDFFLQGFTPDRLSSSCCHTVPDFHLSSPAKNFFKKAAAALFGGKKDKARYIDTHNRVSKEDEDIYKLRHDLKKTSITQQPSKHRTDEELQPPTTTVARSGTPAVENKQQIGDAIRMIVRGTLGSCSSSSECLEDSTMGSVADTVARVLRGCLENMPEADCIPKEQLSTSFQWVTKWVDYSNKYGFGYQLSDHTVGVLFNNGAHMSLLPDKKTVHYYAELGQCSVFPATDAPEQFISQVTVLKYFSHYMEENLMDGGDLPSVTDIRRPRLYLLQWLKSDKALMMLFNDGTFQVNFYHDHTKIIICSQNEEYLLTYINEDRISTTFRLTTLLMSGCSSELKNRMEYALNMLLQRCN
Serine/threonine-protein kinase ULK3 (Homo sapiens), sequence (Q6PHR2 whole entry, the tested form may be a part): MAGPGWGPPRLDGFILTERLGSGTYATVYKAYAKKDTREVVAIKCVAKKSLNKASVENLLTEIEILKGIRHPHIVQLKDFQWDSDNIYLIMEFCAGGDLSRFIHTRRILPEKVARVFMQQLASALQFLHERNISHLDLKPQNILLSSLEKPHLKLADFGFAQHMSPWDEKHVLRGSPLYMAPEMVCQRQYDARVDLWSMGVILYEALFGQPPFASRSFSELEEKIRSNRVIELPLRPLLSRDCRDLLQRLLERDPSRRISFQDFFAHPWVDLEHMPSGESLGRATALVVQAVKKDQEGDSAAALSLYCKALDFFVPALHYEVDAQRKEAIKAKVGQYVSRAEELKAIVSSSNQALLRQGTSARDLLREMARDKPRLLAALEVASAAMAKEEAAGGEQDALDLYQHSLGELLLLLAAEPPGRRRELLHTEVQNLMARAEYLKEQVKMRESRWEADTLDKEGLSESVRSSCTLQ
Serine/threonine-protein kinase TAO3 (Homo sapiens), sequence (Q9H2K8 whole entry, the tested form may be a part): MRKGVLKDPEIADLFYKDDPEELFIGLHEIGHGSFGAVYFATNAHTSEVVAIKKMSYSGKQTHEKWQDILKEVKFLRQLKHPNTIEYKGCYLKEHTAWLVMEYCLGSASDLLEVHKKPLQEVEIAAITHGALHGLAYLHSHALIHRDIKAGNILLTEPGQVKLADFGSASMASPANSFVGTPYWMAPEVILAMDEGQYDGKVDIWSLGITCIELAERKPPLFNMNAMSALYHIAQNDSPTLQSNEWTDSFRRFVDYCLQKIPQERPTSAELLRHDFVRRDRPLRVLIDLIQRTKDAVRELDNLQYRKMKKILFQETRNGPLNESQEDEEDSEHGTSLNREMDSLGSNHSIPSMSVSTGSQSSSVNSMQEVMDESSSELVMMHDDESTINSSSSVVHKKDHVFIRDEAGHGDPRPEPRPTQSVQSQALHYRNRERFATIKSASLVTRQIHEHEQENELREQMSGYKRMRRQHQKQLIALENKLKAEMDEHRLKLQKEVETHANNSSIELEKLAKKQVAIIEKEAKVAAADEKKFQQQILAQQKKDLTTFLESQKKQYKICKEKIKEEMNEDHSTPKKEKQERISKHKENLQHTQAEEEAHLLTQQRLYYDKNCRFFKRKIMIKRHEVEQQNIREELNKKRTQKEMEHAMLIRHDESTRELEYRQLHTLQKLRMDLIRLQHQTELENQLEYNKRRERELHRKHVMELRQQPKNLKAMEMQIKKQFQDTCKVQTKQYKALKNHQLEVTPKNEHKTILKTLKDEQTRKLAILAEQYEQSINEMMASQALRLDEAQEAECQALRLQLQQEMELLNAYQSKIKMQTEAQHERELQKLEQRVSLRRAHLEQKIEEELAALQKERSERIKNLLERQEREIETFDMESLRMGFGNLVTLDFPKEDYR
Ephrin type-A receptor 5 (Homo sapiens), sequence (P54756 whole entry, the tested form may be a part): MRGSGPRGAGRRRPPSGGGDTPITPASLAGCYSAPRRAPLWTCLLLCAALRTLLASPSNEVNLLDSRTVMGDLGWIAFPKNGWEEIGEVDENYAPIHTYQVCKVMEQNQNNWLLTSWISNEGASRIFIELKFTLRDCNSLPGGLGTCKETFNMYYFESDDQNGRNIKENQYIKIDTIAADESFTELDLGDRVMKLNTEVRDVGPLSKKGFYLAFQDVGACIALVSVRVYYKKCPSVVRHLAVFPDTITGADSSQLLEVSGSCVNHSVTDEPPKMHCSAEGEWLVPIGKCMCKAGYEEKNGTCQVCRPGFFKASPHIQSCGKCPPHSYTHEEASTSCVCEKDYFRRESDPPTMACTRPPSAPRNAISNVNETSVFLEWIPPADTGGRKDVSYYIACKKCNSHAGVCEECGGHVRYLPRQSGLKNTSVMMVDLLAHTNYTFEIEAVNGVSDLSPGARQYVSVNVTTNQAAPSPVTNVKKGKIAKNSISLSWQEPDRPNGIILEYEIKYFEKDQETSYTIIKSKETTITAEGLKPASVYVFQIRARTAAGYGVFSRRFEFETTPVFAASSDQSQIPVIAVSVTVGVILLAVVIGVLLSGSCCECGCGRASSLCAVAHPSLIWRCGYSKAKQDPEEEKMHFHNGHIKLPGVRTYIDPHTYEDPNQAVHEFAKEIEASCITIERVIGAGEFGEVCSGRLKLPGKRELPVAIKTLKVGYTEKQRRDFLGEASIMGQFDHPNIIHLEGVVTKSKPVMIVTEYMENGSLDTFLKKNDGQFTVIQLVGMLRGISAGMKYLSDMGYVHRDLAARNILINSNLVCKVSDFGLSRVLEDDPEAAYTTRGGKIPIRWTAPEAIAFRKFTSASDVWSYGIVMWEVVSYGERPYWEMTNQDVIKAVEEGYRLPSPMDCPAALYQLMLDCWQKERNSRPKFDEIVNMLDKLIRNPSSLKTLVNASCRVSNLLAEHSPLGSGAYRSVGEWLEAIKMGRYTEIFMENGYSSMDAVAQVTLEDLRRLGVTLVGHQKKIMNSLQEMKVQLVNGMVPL
Glycogen synthase kinase-3 alpha (Homo sapiens), sequence (P49840 2-483 limits assumed): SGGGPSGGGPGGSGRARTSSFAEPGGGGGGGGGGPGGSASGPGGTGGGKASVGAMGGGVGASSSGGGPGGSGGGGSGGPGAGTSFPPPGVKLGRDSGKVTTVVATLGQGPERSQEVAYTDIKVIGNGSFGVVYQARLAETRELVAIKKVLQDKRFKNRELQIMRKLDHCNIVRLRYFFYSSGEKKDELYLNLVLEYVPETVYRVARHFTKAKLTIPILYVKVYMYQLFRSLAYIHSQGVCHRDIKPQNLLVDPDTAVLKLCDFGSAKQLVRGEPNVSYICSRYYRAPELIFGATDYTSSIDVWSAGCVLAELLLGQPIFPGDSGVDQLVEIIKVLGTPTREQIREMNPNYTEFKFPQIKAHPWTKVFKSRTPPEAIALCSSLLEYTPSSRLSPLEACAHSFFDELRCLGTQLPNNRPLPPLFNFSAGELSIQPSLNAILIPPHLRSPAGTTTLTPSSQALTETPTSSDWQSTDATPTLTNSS

For `Cc1ccc(NC(=O)c2ccc(CN(CCN(C)C)C(=O)c3cccnc3)cc2)cc1Nc1nccc(-c2cccnc2)n1`, which Activity [1] is on record?
Its Activity is 95%.

What about the Activity [2] of the same compound?
The Activity was 100%.

What about the Activity [3] of the same compound?
Its Activity is 100%.

What about the Activity (NCI-H1703) of the same compound?
Its Activity is “Active”.

What about the Activity [4] of the same compound?
The Activity was 100%.

What about the Activity [5] of the same compound?
The Activity was 96%.

And the Activity [6]?
The Activity was 100%.

What about the Activity [7] of the same compound?
The Activity was 86%.

And the Activity [8]?
The Activity was 100%.

What about the Activity [9] of the same compound?
The Activity was 100%.

What about the Activity [10] of the same compound?
The Activity was 79%.

And the Activity [11]?
Its Activity is 91%.

What about the Activity [12] of the same compound?
Its Activity is 89%.

What about the Activity [13] of the same compound?
Its Activity is 90%.

What about the Activity [14] of the same compound?
The Activity was 100%.

What about the Activity [15] of the same compound?
The Activity was 85%.

What about the Activity [16] of the same compound?
The Activity was 87%.

And the Activity [17]?
The Activity was 100%.

What about the Activity [18] of the same compound?
Its Activity is 93%.

And the Activity [19]?
Its Activity is 99%.

And the Activity [20]?
Its Activity is 100%.
